From publication PMC10350030 (bioRxiv, 2023)
Entries after “also recorded” stand apart in the source; their conditions may differ.

What was measured:
FAM-Aβ42 = FAM-Aβ42 (Homo sapiens, UniProt P05067); format: biochemical; conditions: for enhancement of CP-induced degradation of FAM-Aβ42 by anti-oxidants: compared with CP only group
mature iPS neurons = experiment: Toxicity study with iPS neuronal cells; format: cell-based; conditions: 24 hours, Tuj-1 staining; for neuritic continuity of neurons treated with Aβ oligomers: Aβ Oligomer (20 μM)
Procedure, shortened: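 Neurons came from iPS cells differentiated from blood stem cells and were used as mature cultures 12 days after seeding. They were treated with Aβ oligomers (20 µM), with or without test compound. Neuronal morphology and neurite continuity were assessed by immunocytochemistry for Tuj-1, a neuronal class III β-tubulin marker.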

[1] = Fluorescence spectra of FAM-Aβ42 during incubation in PBS; format: physicochemical; conditions: PBS buffer, 0 to 60 minutes, peptide alone
SH-SY5Y cells = experiment: ApopTag fluorescein in situ apoptosis detection assay with Aβ42 oligomers; format: cell-based; conditions: Aβ oligomer (20 μM) and AO (2 μM), 24 hours, compared to the control group
[2] = test system: hippocampal CA1 area from mouse brain slides; experiment: Extracellular fEPSP recording in hippocampal CA1 of brain slices; conditions: 1 hour
Procedure, shortened: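 In hippocampal slices, the Schaffer collateral pathway was stimulated once every 15 s with 0.1 ms current pulses. Field potentials were recorded extracellularly in the CA1 stratum radiatum. fEPSP was measured as the negative deflection of the voltage trace from baseline. Maximal amplitude was summarised for four groups: control, Aβ (1 µM), test compound (0.1 µM), and Aβ plus test compound.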

Sequence of FAM-Aβ42 (P05067 672-713): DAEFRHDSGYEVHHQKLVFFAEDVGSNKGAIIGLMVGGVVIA

O=C(O)CN(CCN(CC(=O)O)CC(=O)O)CC(=O)O [EDTA]
effect of EDTA on Cu/Vc-induced degradation of FAM-Aβ42 (FAM-Aβ42; Cu(II)/EDTA/Vc (1:10:20), control experiment): inhibited the degradation

O=C1O[C@H]([C@@H](O)CO)C(O)=C1O [Vc, Vitamin C]
degradation enhancement by Vc when incubated with AO (FAM-Aβ42; AO/Vc versus AO): no significant degradation enhancement

COc1cc(/C=C/C(=O)CC(=O)/C=C/c2ccc(O)c(OC)c2)ccc1O [curcumin]
enhancement of CP-induced degradation of FAM-Aβ42 by anti-oxidants (FAM-Aβ42): neither of these anti-oxidants could enhance the degradation

NCCc1ccc(O)c(O)c1 [dopamine]
enhancement of CP-induced degradation of FAM-Aβ42 by anti-oxidants (FAM-Aβ42): neither of these anti-oxidants could enhance the degradation

NC[C@H](O)c1ccc(O)c(O)c1 [norepinephrine]
enhancement of CP-induced degradation of FAM-Aβ42 by anti-oxidants (FAM-Aβ42): neither of these anti-oxidants could enhance the degradation

Oc1ccc(/C=C/c2cc(O)cc(O)c2)cc1 [resveratrol]
enhancement of CP-induced degradation of FAM-Aβ42 by anti-oxidants (FAM-Aβ42): neither of these anti-oxidants could enhance the degradation

Aβ oligomers: Aβ42 oligomers prepared from Aβ42 peptide in F12 media at 4°C for 24 hours [reference compound]
neuritic continuity of neurons treated with Aβ oligomers (mature iPS neurons): apparent broken neuritic segments | neuritic continuity of neurons treated with Aβ oligomers (mature iPS neurons; listed as Aβ Oligomer): loss of neuritic continuity

FAM-Aβ42: a fluorescent dye conjugated Aβ [reference compound]
fluorescence intensity of FAM-Aβ42 during incubation (aggregation-induced fluorescence quenching) [1]: gradually decreasing

ascorbate oxidase [AO]
AO-mediated cleavage of FAM-Aβ42 under N2 (FAM-Aβ42; N2 gas bubbled into the incubation buffer before incubation): considerably reduced | cleavage of FAM-Aβ42 (FAM-Aβ42; after 4 hours of incubation with AO): more than 50% | level of cell apoptosis (SH-SY5Y cells): significantly reduced | neuritic continuity of neurons treated with Aβ oligomers mixed with AO (mature iPS neurons; Aβ Oligomer (20 μM) and AO (2 μM)): no apparent broken segments; also recorded: normal length neurites | change of fEPSP magnitude by AO alone ([2]; AO alone (0.1 µM)): did not cause significant changes | maximal fEPSP amplitude, Ab-AO group ([2]; slices incubated with 1 µM Ab and 0.1 µM AO, mean ± SE): 3.61± 0.49 mV

vitamin E
enhancement of CP-induced degradation of FAM-Aβ42 by anti-oxidants (FAM-Aβ42): neither of these anti-oxidants could enhance the degradation
